From PubChem BioAssay
Compounds with a hit are over-represented: about 2.2% of the library has one in this group of screens.
MK inhibit – S. pneumoniae MK inhibitors, primary screen, biochemical, PK/LDH-coupled NADH absorbance; mevalonate kinase [Streptococcus pneumoniae D39]; purified MK, PK/LDH-coupled NADH absorbance 340 nm; inhibition, % at 10 µM; 65,000 tested, 0.48% active; AID 555, 2006;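 active = ranked among the strongest by inhibition in the single 10 µM screen, a fixed top-ranked set picked for dose follow-up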
S1P3 ag – human S1P3 receptor agonists, primary screen, cell-based, primary and confirmation, NFAT-BLA reporter | AID 373, 2006 | Sphingosine 1-phosphate receptor 3 (Homo sapiens), Q99500 | activation, % at 4.5 µM | 60,000 tested, 0.1% active | S1P3 NFAT-BLA reporter cells, agonism, FRET ratio; relative to 1 µM S1P, basal subtracted;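 active = activation above the screen-wide mean plus 3 SD, cut at about 4.5% in these data, passing the limit was not always enough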
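Assay system: stable CHO line with human S1P3, Gα16, NFAT-BLA reporter; Detection: FRET β-lactamase substrate fluorescence, excitation 405 nm, 460/535 nm emission ratio, background-subtracted; Read-out: percent activation versus median 1 µM S1P response, basal-subtracted, per plate; Incubation: cells plated overnight, compound 4 h 37 °C, substrate 2 h RT.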
Hsp90 inh – tumor Hsp90 inhibitors, primary screen, cell lysate, fluorescence polarization, NCI-N417 lysate | 64,000 tested, 0.35% active | Cy3B-geldanamycin FP displacement | inhibition, % at 30 µM | Heat shock protein HSP 90-alpha (Homo sapiens), P07900;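 active = inhibition above 50%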
S1P1 ag-PAM – S1P1 agonists and agonism potentiators, primary screen, cell-based, primary and confirmation screens, CRE-bla reporter | activation, % at 9.5 µM | S1P1 CRE-bla cells, forskolin, beta-lactamase FRET, potentiator mode; S1P1 agonist co-added at EC20, 2 nM; 100% = saturating reference agonist, 0% = basal | 56,000 tested, 0.57% active;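 active = activation above a cutoff set at the mean activation of all tested compounds plus 3 SD, cut at about 54% in these data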;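 also: forskolin at 4 µM as EC80 and the EC20 agonist is SEW2871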
Target sequence (P21453 whole entry, looked up): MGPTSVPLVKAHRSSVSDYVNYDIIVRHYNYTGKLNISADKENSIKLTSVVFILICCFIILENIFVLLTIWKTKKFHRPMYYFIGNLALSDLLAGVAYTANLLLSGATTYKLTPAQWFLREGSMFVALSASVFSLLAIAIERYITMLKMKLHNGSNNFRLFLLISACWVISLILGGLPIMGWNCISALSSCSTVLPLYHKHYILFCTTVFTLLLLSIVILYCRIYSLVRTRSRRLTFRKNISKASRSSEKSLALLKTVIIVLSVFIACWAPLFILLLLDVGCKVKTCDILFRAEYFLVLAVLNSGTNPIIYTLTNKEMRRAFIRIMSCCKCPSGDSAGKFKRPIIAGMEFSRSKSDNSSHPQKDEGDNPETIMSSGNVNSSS
DPM-DC inhibit – S. pneumoniae DPM-DC inhibitors, primary screen, biochemical, PK/LDH-coupled NADH fluorescence; diphosphomevalonate decarboxylase (Streptococcus pneumoniae D39); purified DPM-DC; calls only at 10 µM; 65,000 tested, 0.49% active;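 active = the 320 compounds with the highest percent inhibition in the single-dose primary screen, excluding strongly autofluorescent ones, cut at about 32% in these data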;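 also: kinetic rate of NADH fluorescence loss reporting ADP formed by the decarboxylase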
PMK inhibit – S. pneumoniae PMK inhibitors, primary screen, biochemical, mevalonate pathway, pilot trial included; purified PMK, PK/LDH-coupled NADH absorbance 340 nm; inhibition, % at 10 µM; 65,000 tested, 0.49% active;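 active = top-ranked compounds by inhibition in the single 10 µM screen, taking a fixed number of the strongest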
Hits are given with their value; i = inactive; nt = no result given; + = active, no number.

SMILES | MK inhibit | S1P3 ag | Hsp90 inh | S1P1 ag-PAM | DPM-DC inhibit | PMK inhibit
O=C(CN1C(=O)c2ccccc2S1(=O)=O)NCCSC1CCCCC1 | i | i | i | i | i | i
COc1cc2c(cc1OC)CN(Cc1cccs1)CC2 | 48 | i | i | i | i | i
CCC(=O)Nc1c(C#N)c2nc3ccccc3nc2n1-c1ccccc1C | i | i | i | i | nt | i
COc1cc2c(cc1OC)C(C)N(C(=O)CCN1C(=O)C3C4C=CC(C4)C3C1=O)CC2 (stereo not drawn) | i | i | i | i | i | i
O=C(c1ccc(F)cc1)C(CN1CCOCC1)c1ccccc1 (stereo not drawn) | i | i | i | i | i | i
O=C(OCn1nnc2ccccc2c1=O)C1COc2ccccc2O1 (stereo not drawn) | i | i | i | i | i | i
N#C/C(=C(/O)COC(=O)CCc1ccc(S(=O)(=O)N2CCOCC2)cc1)c1nc2ccccc2[nH]1 | 75 | i | i | i | i | i
COCCn1c(COc2cccc(OC)c2)nnc1SCC(=O)N1CCOCC1 | i | i | i | i | i | i
O=C(Nc1ccc(N2CCCC2)c(Cl)c1)c1ccc(Br)o1 | i | i | i | 97 | nt | i
Cc1c(C(=O)OCC(C)(C)CN(C)C)oc2ccccc12 | i | i | i | i | + | i
COc1ccc(N2CCN(C(c3ccco3)c3sc4nc(C)nn4c3O)CC2)cc1 (stereo not drawn) | i | i | i | i | i | 27
COc1ccc(-c2nc3cc(NC(=O)Cc4ccc(OC)c(OC)c4)ccc3o2)cc1 | i | i | i | 81 | nt | i
CN(Cc1ccccc1)Cc1c(F)cccc1F | 52 | i | i | i | i | i
CCn1c(SCC(=O)Nc2cccc(C(C)=O)c2)nnc1C(C)C | i | i | i | i | + | i
O=c1oc2c3c4c(cc2cc1-c1nc2ccccc2[nH]1)CCCN4CCC3 | i | i | i | i | nt | 71
CCc1ccccc1N1CC(C(=O)O)CC1=O (stereo not drawn) | i | i | i | i | i | i
C=CCN1CCc2c(cc(O)c(O)c2Br)[C@@H](c2ccccc2)C1 | nt | nt | 81 | nt | nt | nt
CCC(C)(C)n1nnnc1C(c1cccs1)N1CCc2ccccc21 (stereo not drawn) | i | i | i | i | i | i
CCOC(=O)CC(=O)CSc1ccc2nnc(-c3ccc(C)cc3)n2n1 | i | i | i | i | + | i
CC(=O)Oc1cc(OC(C)=O)c2c(C)cc(=O)oc2c1 | i | i | i | i | nt | i
CCOC(=O)C1CCCN(Cc2cc(OC)c(O)c(OC)c2)C1 (stereo not drawn) | 50 | i | i | i | i | i
O=C(c1ccco1)N1CCN(C/C=C/c2ccccc2)CC1 | i | i | i | i | i | i
Cc1cc(OCC(=O)NCCO)cc(C)c1Cl | i | i | i | i | i | 26
CCOc1ccccc1NC(=O)CCSc1nc2n[nH]c(C)c2c(=N)n1-c1ccccc1Cl | i | nt | i | nt | i | i
CCOc1ccc2nc(NC(=O)CN3CCC(n4nnc5cc(F)ccc54)CC3)sc2c1 | i | i | i | i | i | i
SMILES | MK inhibit | S1P3 ag | Hsp90 inh | S1P1 ag-PAM | DPM-DC inhibit | PMK inhibit
OC[C@H]1O[C@@H](n2cnc3cncnc32)[C@H](O)[C@@H]1O | nt | nt | i | nt | nt | nt
COc1ccccc1S(=O)(=O)Cc1ccc(C(=O)NCCN2CCCCCC2)o1 | i | i | i | i | i | i
O=C(CN1CCN(C2CCCCC2)CC1)NCCC1=CCCCC1 | 61 | i | i | i | i | i
CC(=O)c1sc(NC(=O)C2(F)C(F)(F)C(F)(F)C(F)(F)C(F)(F)C2(F)F)nc1C | i | i | i | 111 | i | i
CSCC[C@H](NC(=O)OC(C)(C)C)c1nnc(SCC(=O)Nc2ccc(C)cc2C)o1 | i | nt | nt | nt | i | i
O=C(CN1CCOCC1)N1CCc2ccccc2C(c2ccccc2)C1 (stereo not drawn) | i | i | i | i | i | i
Oc1ccc2ccccc2c1C=NC12CN3CCN(CN(C3)C1)C2 | i | i | 89 | i | i | i
Cc1oc2cc(O)ccc2c(=O)c1N1C(=O)c2ccccc2C1=O | i | i | i | i | + | i
Cc1cc(C)cc(CC2CC(=O)N(c3nc(C)cc(C)n3)C2=O)c1 (stereo not drawn) | i | i | i | i | i | 25
O=C(NCCCN1CCOCC1)c1cccs1 | i | i | i | nt | i | i
Cc1cc(C(=O)CSc2nnc(-c3cccs3)o2)c(C)n1-c1ccccc1 | i | i | i | 101 | i | i
O=C(c1cc(C2CC2)on1)N1CCN(C(c2ccccc2)c2ccccc2)CC1 | i | i | i | i | i | i
CCCc1[nH]nc2c1C(c1ccc(OC)c(Cn3nnc4ccccc43)c1)C(C#N)=C(N)O2 (stereo not drawn) | 51 | i | i | i | i | i
Nc1ccc2ncccc2c1N | i | i | 101 | i | i | i
O=C(NCC1CCCO1)c1coc2nc3ccccc3nc12 (stereo not drawn) | i | i | i | i | + | i
Cc1ccccc1-c1nnc(SCc2ccccc2F)o1 | i | i | i | 89 | i | i
O=C1C2C3C=CC(O3)C2C(=O)N1CC(O)c1ccccc1 (stereo not drawn) | i | i | i | i | i | i
COCc1cc(C)c(C#N)c(=S)[nH]1 | 58 | i | i | i | i | i
CCNC(=O)[C@H]1O[C@@H](n2cnc3c(N)nc(NCCc4ccc(CCC(=O)O)cc4)nc32)C(O)[C@H]1O (stereo partly drawn) | nt | nt | i | nt | nt | nt
CCCc1ccc(OCc2nc(-c3ccc(NC(=O)c4ccco4)cc3)no2)cc1 | i | i | i | 94 | i | i
CCC(C)(C)n1nnnc1C(c1cccnc1)N1CCCc2ccccc21 (stereo not drawn) | i | i | i | i | i | 28
COc1cccc(CN2CCCC(C(=O)N3CCCCC3)C2)c1OC (stereo not drawn) | i | i | i | i | i | i
Cc1c(-c2ccccc2)sc(N)c1C(=O)N1CCOCC1 | i | i | i | i | i | i
COC(=O)c1ccccc1NC(=O)c1cc2ncc(Br)cn2n1 | i | i | i | i | i | i
O=C(CCCc1nc(-c2ccc(Cl)cc2)no1)Nc1cccnc1 | i | i | i | i | i | i
C=CCn1c(=O)c(C#N)cc2c(=O)n3ccccc3nc21 | i | 5.2 | i | i | nt | i
CCSc1nnc(NC(=O)c2cccc(OCc3c(C)noc3C)c2)s1 | i | nt | nt | nt | i | i
COc1ccc(N2CSC3=C(C#N)C(c4ccc(OC)c(OC)c4)CC(=O)N3C2)c(OC)c1 (stereo not drawn) | i | i | 77 | i | i | i
O=C(Nc1cccc2ncccc12)c1cccnc1 | i | i | i | i | i | i
